Results on ten molecules are retold here after ChEMBL document CHEMBL4840308, “Design and synthesis of Mannich base-type derivatives containing imidazole and benzimidazole as lead compounds for drug discovery in Chagas Disease” (Eur J Med Chem, 2021).

Data set [1] relates to Trypanosoma cruzi. The data set is described as follows: Antiprotozoal activity against Trypanosoma cruzi epimastigotes assessed as inhibition of parasite growth incubated for 72 hrs followed by alamar blue addition further incubated for 24 hrs. The data set is classed as functional, organism-based. The method, boiled down:
(§1)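 CL-Luc:Neon epimastigotes, 2.5 x 10^5/well in RPMI-1640, exposed 72 h at 27 C to 8-point 2:1 serial dilutions (DMSO <0.5% final); Alamar Blue […] added, 24 h further, read at 540 nm; IC50 interpolated from sigmoidal variable-slope fit; triplicates, three independent experiments.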
(In general: Alamar Blue is a resazurin reagent that responds to reducing activity.)

The nature of data set [2]: Cytotoxicity against golden hamster BSR cells assessed as reduction in cell viability incubated for 72 hrs followed by alamar blue addition further incubated for 6 hrs. The data set is classed as cell-based. The note with it: Mesocricetus auratus. In a few lines:
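BSR (BHK-21 subclone) cells, 5 x 10^4/well in DMEM with 5% FBS, adhered 6 h at 37 C, 5% CO2, then given 8-point 2:1 drug dilutions for 72 h; Alamar Blue added for 6 h, absorbance 540 nm; IC50 from sigmoidal variable-slope fit; triplicates, three independent experiments.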

A short description of data set [3]: Selectivity index, ratio of IC50 for cytotoxicity against golden hamster BSR cells to IC50 for antiprotozoal activity against Trypanosoma cruzi epimastigotes. The data set is classed as toxicity, cell-based. The following applies: read-out: Selectivity Index. The method, boiled down: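 Selectivity index as ratio of BSR cell IC50 to epimastigote IC50, both from 72 h Alamar Blue assays.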

The subject of data set [4] is Trypanosoma cruzi. The data set is described as follows: Antiprotozoal activity against Trypanosoma cruzi epimastigotes assessed as decrease in parasitemia by measuring change in fluorescence intensity at >2.5 uM measured after 3 days by flourescence based analysis. It is filed as functional, organism-based. The following applies: dose microM >2.5, time 3.0 day.
Data set [5] concerns Trypanosoma cruzi. The data set is described as follows: Antitrypanosomal activity against Trypanosoma cruzi amastigotes infected in BSR cells assessed as inhibition of replication of intracellular amastigotes incubated for 72 hrs by fluorescence based analysis. The data set is classed as functional, organism-based. The method, boiled down: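 BSR cells (5 x 10^4/well) attached 6 h, infected overnight with CL-Luc:Neon tissue-culture trypomastigotes at MOI 10, washed 3x PBS, then drug in DMEM with 1% FBS for 72 h; fixed in 4% paraformaldehyde 30 min, fluorescence read ex 488/em 525 nm; IC50 by curve interpolation; triplicates, three experiments.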

Data set [6] relates to Trypanosoma cruzi. The data set is described as follows: Antitrypanosomal activity against Trypanosoma cruzi trypomastigotes assessed as inhibition of cellular invasion incubated for 6 hrs in high-glucose DMEM medium followed by compound washout further infected in BSR cells measured after 72 hrs by fluorescence based analysis. It is filed as functional, organism-based. The method, boiled down:
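Tissue-culture trypomastigotes exposed to drug dilutions 6 h at 37 C in high-glucose DMEM with 10% FBS, washed 3x PBS, used to infect BSR cells overnight; non-internalised parasites washed off, 1% FBS medium, infection run 72 h further; amastigote fluorescence (ex 488/em 525 nm) read; IC50 for invasion reduction by curve interpolation.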

A short description of data set [7]: Selectivity index, ratio of cytotoxicity against golden hamster BSR cells to IC50 for antitrypanosomal activity against Trypanosoma cruzi amastigotes infected in BSR cells. The data set is classed as toxicity, cell-based. The note with it: read-out: Selectivity Index. In a few lines:
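Selectivity index as ratio of BSR cell IC50 to intracellular amastigote IC50 (72 h fluorescence read-out).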

The nature of data set [8]: Selectivity index, ratio of cytotoxicity against golden hamster BSR cells to IC50 for antitrypanosomal activity against Trypanosoma cruzi trypomastigotes. It is filed as toxicity, cell-based. The following applies: read-out: Selectivity Index. In a few lines:
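Selectivity index as ratio of BSR cell IC50 to trypomastigote invasion IC50 (6 h pre-exposure, fluorescence read-out).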

Data set [9] has as its system Trypanosoma cruzi. The data set is described as follows: Trypanocidal activity against Trypanosoma cruzi CL-Luc-Neon amastigotes infected in BSR cells assessed as inhibition of parasite growth at 20 times IC50 incubated for 20 days measured after 10 days of compound wash out by epifluorescence microscopy analysis. The data set is classed as functional, organism-based. The following applies: time 20.0 day. In a few lines: (§2)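 BSR cells on 8-well slides or 24-well plates infected with CL-Luc:Neon trypomastigotes as in the amastigote assay, then exposed to 10 or 20 x IC50 for 10 or 20 days, compound renewed every 4 days; after removal, followed up to 30 days by light and fluorescence microscopy at 37 C, 5% CO2; three wells per treatment, 30 captures per timepoint; relapse day recorded.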

Data set [10] concerns Trypanosoma cruzi. The data set is described as follows: Trypanocidal activity against Trypanosoma cruzi CL-Luc-Neon amastigotes infected in BSR cells assessed as inhibition of parasite growth at 20 times IC50 incubated for 20 days measured after 30 days of compound wash out by epifluorescence microscopy analysis. It is filed as functional, organism-based. The following applies: time 20.0 day. In a few lines:
as §2

For data set [11], the system named is Trypanosoma cruzi. The data set is described as follows: Antitrypanosomal activity against Trypanosoma cruzi trymastigotes assessed as blockage of trypomastigote infectivity at >50 uM incubated for 6 hrs followed by compound washout further infected in BSR cells for 18 hrs measured after 120 hrs post infection by inverted fluorescence microscope analysis. The data set is classed as functional, organism-based. The following applies: dose microM >50, time 6.0 hrs. In a few lines:
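Trypomastigotes held 6 h in serial drug concentrations, washed 3x PBS, then infect BSR cells at 10:1 trypomastigote:cell for 18 h; at 120 h post-infection, amastigote replication inspected by inverted epifluorescence microscopy (30 images per treatment, DAPI-stained host nuclei) to find the concentration preventing productive infection.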

Data set [12] is described as follows: Genotoxicity in human TK6 cells assessed as decrease in cell proliferation at 40 uM incubated for 3 hrs by comet assay relative to control. It is filed as cell-based. On the set-up: scale not given: the % may be the effect or the level left. The note with it: tk6, 3 h. In a few lines:
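TK-6 cells (6 x 10^5 in 1 mL RPMI 1640 with 10% FBS) treated 3 h, washed, cultured 48 h at 37 C, 5% CO2 with agitation, counted at 24 and 48 h; relative suspension growth = TSG treated/TSG control as percentage; three independent experiments.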

For data set [13], the system named is Trypanosoma cruzi. The data set is described as follows: Trypanocidal activity against Trypanosoma cruzi epimastigotes assessed as inhibition of parasite growth by alamar blue staining based fluorescence analysis. The data set is classed as functional, organism-based. The method, boiled down:
as §1

In data set [14] the test system is Trypanosoma cruzi. The data set is described as follows: Trypanocidal activity against Trypanosoma cruzi amastigotes assessed as inhibition of parasite growth by alamar blue staining based fluorescence analysis. The data set is classed as functional, organism-based.
Data set [15] has as its system Trypanosoma cruzi. The data set is described as follows: Trypanocidal activity against Trypanosoma cruzi trypomastigotes assessed as inhibition of parasite growth by alamar blue staining based fluorescence analysis. The data set is classed as functional, organism-based.
The subject of data set [16] is Trypanosoma cruzi. The data set is described as follows: Synergistic trypanocidal activity against Trypanosoma cruzi epimastigotes assessed as combination index at IC50 in presence of benznidazole by alamar blue staining based fluorescence analysis. The data set is classed as functional. In a few lines:
(§3)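 Benznidazole IC50 redetermined by Alamar Blue or fluorescence read-outs under each stage's standard seeding conditions in the presence of the partner drug at its IC50; combination index by isobologram method (Ci <1 synergy, =1 additive, >1 antagonism); triplicate per plate, repeated at least twice.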

For data set [17], the system named is Trypanosoma cruzi. The data set is described as follows: Synergistic trypanocidal activity against Trypanosoma cruzi amastigotes assessed as combination index at IC50 in presence of benznidazole by alamar blue staining based fluorescence analysis. The data set is classed as functional. In a few lines: as §3
Data set [18] deals with Trypanosoma cruzi. The data set is described as follows: Synergistic trypanocidal activity against Trypanosoma cruzi trypomastigotes assessed as combination index at IC50 in presence of benznidazole by alamar blue staining based fluorescence analysis. The data set is classed as functional. The method, boiled down: as §3
Data set [19] has as its system Trypanosoma cruzi. The data set is described as follows: Trypanocidal activity against Trypanosoma cruzi epimastigotes assessed as fold decrease in benznidazole IC50 by alamar blue staining based fluorescence analysis relative to control. It is filed as functional. Further details: scale not given: the % may be the effect or the level left. In a few lines: as §3

Data set [20] has as its system Trypanosoma cruzi. The data set is described as follows: Trypanocidal activity against Trypanosoma cruzi trypomastigotes assessed as fold decrease in benznidazole IC50 by alamar blue staining based fluorescence analysis relative to control. It is filed as functional. In a few lines: as §3
The nature of data set [21]: Genotoxicity in human TK6 cells assessed as decrease in cell proliferation at 20 uM incubated for 3 hrs by comet assay. It is filed as cell-based. The note with it: tk6, 3 h. The method, boiled down: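 TK-6 human lymphoblastoid cells (6 x 10^5 in 1 mL culture medium) exposed 3 h, washed three times, then grown 48 h in fresh medium at 37 C, 5% CO2 with agitation, and counted at 24 h (to adjust density) and at 48 h. Relative suspension growth is total suspension growth (48 h count / pre-treatment count) as % of untreated control. Triplicates, three independent experiments.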

Data set [22] has as its system Trypanosoma cruzi. The data set is described as follows: Antitrypanosomal activity against Trypanosoma cruzi trymastigotes assessed as blockage of trypomastigote infectivity at >100 uM incubated for 6 hrs followed by compound washout further infected in BSR cells for 18 hrs measured after 5 days post infection by inverted fluorescence microscope analysis. The note with it: dose microM >100, time 6.0 hrs.

Data set [23] deals with Trypanosoma cruzi. The data set is described as follows: Trypanocidal activity against Trypanosoma cruzi CL-Luc-Neon amastigotes infected in BSR cells assessed as inhibition of parasite growth at 10 times IC50 incubated for 20 days measured after 10 days of compound wash out by epifluorescence microscopy analysis. It is filed as functional, organism-based. The note with it: time 20.0 day. The method, boiled down:
as §2

Data set [24] deals with Trypanosoma cruzi. The data set is described as follows: Trypanocidal activity against Trypanosoma cruzi CL-Luc-Neon amastigotes infected in BSR cells assessed as inhibition of parasite growth at 10 times IC50 incubated for 10 days measured after 10 days of compound wash out by epifluorescence microscopy analysis. It is filed as functional, organism-based. The note with it: time 10.0 day. In a few lines: as §2

SMILES strings stand for the structures. The source made the active and inactive calls. No cut-off for these calls is given here.

As a reminder, the IC50 is the concentration that inhibits the measured activity by half.

Turning to `O=C(CCn1ccnc1)c1ccc(Cl)c(F)c1`, the IC50 is 23.3 µM in data set [1] and 135 µM in data set [2]. Moreover, the selectivity ratio in [3] stood at 6.

For `COc1ccc(C(=O)CCn2ccnc2[N+](=O)[O-])cc1`, the IC50 in data set [1] came out at 2.2 µM; in [2], 84.7 µM; in data set [5], 3.3 µM; in [6] it was 9.1 µM; in [13], 1.2 µM; in data set [14], 0.4 µM. For the same molecule, the IC50 in [15] is 5.4 µM. Also, the selectivity ratio in data set [3] amounted to 43; in data set [7], 28; in data set [8], 9. For the same molecule, the result in data set [4], in [9], in [10] and in data set [11] was Active. In addition, the results for the Activity in data set [12] and in [19] were 45% and 70%, respectively. Also, the CI in data set [16] is recorded as 0.33; in [17], 0.81; in data set [18] it was 0.21. The “fold change (FC)” value in data set [20] turned out to be 4.

For the molecule `COS(C)(=O)=O` [METHANESULFONIC ACID METHYL ESTER], in data set [21], the Activity result is listed as “Toxic”.

For `COc1cc(OC)cc(C(=O)CCn2cnc3ccccc32)c1`, the results for the IC50 in [1] and in data set [2] were 11.1 µM and 70.1 µM, respectively. In [3], the selectivity ratio was determined as 6.

As for `O=C(CCn1cnc2ccccc21)C12CC3CC(CC(C3)C1)C2`, the IC50 in data set [1] came out at 24.8 µM; in data set [2] it was 67.6 µM. For the same molecule, in data set [3], the selectivity ratio was 3.

`O=C(Cn1ccnc1[N+](=O)[O-])NCc1ccccc1` [BENZNIDAZOLE]: the IC50 in data set [2] was found to be 267 µM; in data set [5], 0.5 µM; in [6], 22.4 µM. In addition, the selectivity ratio was 67 in [3], 504 in [7] and 12 in [8]. In addition, the result in data set [4], in data set [9] and in [10] was Active. Further, the result in [22] was inactive.

As to `O=C(CCn1ccnc1)c1ccc(F)c2ccccc12`, the IC50 in [1] was found to be 7.4 µM; in data set [2], 72.2 µM; in [5], 6.1 µM; in [6], 16.6 µM. For the same molecule, the results for the selectivity ratio in data set [3], in [7] and in [8] were 10, 12 and 4, respectively. Also, the result in data set [23] and in data set [24] was inactive.

With `O=C(CCn1ccnc1)c1ccc([N+](=O)[O-])cc1`, the IC50 is 12.9 µM in [1], 93.9 µM in [2] and 9.1 µM in data set [5]. Besides, the selectivity ratio worked out at 7 in [3] and 10 in data set [7].

Turning to `O=C(CCn1ccnc1)c1cccc([N+](=O)[O-])c1`, the IC50 in [1] worked out at 21.6 µM; in [2], 177 µM; in data set [5] it was 12.2 µM; in [6], 23 µM. Moreover, the values for the selectivity ratio in data set [3], in data set [7] and in [8] were 8, 15 and 8, respectively. Further, the outcome in [23] and in [24] was inactive.

Consider `Cc1ccccc1C(=O)CCn1ccnc1`, for which the IC50 was 21.4 µM in [1] and 145 µM in data set [2]. The selectivity ratio in [3] is 7.
